Test [1] can be described thus: inhibitors of TNFa-induced NFkB p65 translocation, primary screen, imaging, HUVEC, MLSMR starter and 10KST1 sets (AID 438;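 active = inhibition above 20% together with a positive visual image hit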;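 also: compound added about 3h40 before a 20 min TNFalpha stimulation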;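 as to inhibition: signal is the nuclear over cytoplasmic p65 intensity ratio per well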). The conditions noted are these: HUVEC TNFa-induced p65 nuclear translocation; cell count: measured here: nuclei count (cytotoxicity indicator), at 2.08 µM; inhibition: at 2 µM, stronger effect = higher value, 0% TNFa-plus-vehicle, 100% no-TNFa wells.
The nature of test [2]: endothelial E-selectin expression blockers – imaging, HUVEC, immunofluorescence, MLSMR starter and 10KST1 sets, primary screen (AID 487;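 active = visually confirmed hit in the image check and inhibition above 20%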;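 as to inhibition: signal is fraction of cell area covered by stained E-selectin grains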;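 as to nuclei count: 100% = median nuclei count of all wells on the same plate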). The conditions noted are these: HUVEC TNFalpha-induced E-selectin immunofluorescence imaging, at 2 µM; inhibition: stronger effect = higher value; nuclei count: measured here: cell number, toxicity.
Test [3] is described as follows: Primary imaging screen for DUSP6 inhibitors that restore phospho-Erk in transfected HeLa cells, chemical complementation (AID 609;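 active = compounds giving at least 50% inhibition in the cell-based MKP-3 phosphatase rescue imaging test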;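 as to inhibition: phospho-Erk level distribution per well compared with pooled transfected vehicle control wells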). The conditions noted are these: HeLa MKP-3 transfected, phospho-Erk imaging KS statistic, at 10 µM, cells stimulated with TPA for 15 min.
The target of test [4] is Dual specificity protein phosphatase 6 (Homo sapiens) (UniProt Q16828). Described as above. The conditions noted are these: HeLa MKP-3 transfected, phospho-Erk imaging KS statistic; at 10 µM; stronger effect = higher value; cells stimulated with TPA for 15 min.
Test [5] addresses Voltage-gated potassium channel subunit beta-2 (Rattus norvegicus) (UniProt P62483). The test is described as follows: inhibitors of rat Kvbeta2 reductase activity – biochemical, NADPH fluorescence, primary screen (AID 622;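 active = fluorescence slope higher than the sample average by over 3 SD, cut at about -0.22 in these data, passing the limit was not always enough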;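 also: slope of raw intensity against log time taken from 70 to 1610 s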). The conditions noted are these: recombinant KvBeta, 4-cyanobenzaldehyde reduction, at 10 µM, stronger effect = higher value.
Test [6] shares this target. The test is described as follows: enhancers of rat Kvbeta2 NADPH turnover – biochemical, NADPH fluorescence, primary screen (AID 623;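 active = NADPH fluorescence slope more negative than the mean of all samples by about 3 SD, 99.7% confidence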;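 also: fluorescence intensity change per second fitted from 20 to 320 s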). The conditions noted are these: Recombinant KvBeta, NADPH fluorescence decrease slope, 10 min; at 10 µM; stronger effect = lower value.
In test [7] the target is Muscarinic acetylcholine receptor M4 (Homo sapiens) (UniProt P08173). Put plainly: M4-linked GIRK flux change, two-sided – cell-based, HEK293 M4/GIRK, thallium flux, BTC-AM, M4 allosteric agonist project, primary screen (AID 625;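 active = fluorescence slope after compound addition differing from the mean of all tested samples at 99.7% confidence, mostly higher but some lower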;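 also: thallium influx through GIRK channels coupled to M4 in HEK293 cells with BTC-AM dye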). The conditions noted are these: at 10 µM, actives lie on both sides. An outline of the steps:
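Assay system: HEK293 cells with M4 receptor and GIRK channels / Controls: carbachol and DMSO controls / Schedule: 1 h dye loading, 2 min kinetic read / Technique: kinetic fluorescence with BTC-AM dye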

Test [8] in a line: inhibitors of larval lipid processing in zebrafish, primary screen, whole organism, PED6 fluorescence, gall bladder and intestine (AID 686).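 Also: larvae 5 to 7 days old with five fish per well; signal comes from phospholipase A2 cleavage of quenched PED6 carried via bile.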 The conditions noted are these: Zebrafish larvae PED6 lipid processing, fluorescence scoring; screened at 20 µM (by protocol). The gist of the method: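 Doses: 20 µM single dose. Test system: live zebrafish larvae aged 5-7 days, whole organism. Quantity: five larvae per well. Measured by: By-eye fluorescence microscopy. Reagent: ingested quenched lipid PED6 at 100 nM. Read-out: visual per-well fluorescence inhibition score. Times: overnight exposure of larvae to compound plus PED6.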

A short description of test [9]: loss of swimming-algae plug formation – whole organism, Chlamydomonas reinhardtii, WT vs cilia-less mutant, absorbance, 96-well, primary screen (AID 463189;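 active = inhibition at or above 50% relative to wild type and mutant plate controls; inactive = inhibition below 50%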;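 also: 0% = wild type cc124 cells in DMSO and 100% = ciliumless bld1 mutant cells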). The conditions noted are these: Chlamydomonas reinhardtii gravitaxis, OD600 absorbance, 2 days; at 10 µM; stronger effect = higher value.
The mark [10] stands for this setting: measured here: cell density z-score.
Where [11] appears, read: measured here: nuclear c-Myc green intensity z-score.
The mark [12] stands for this setting: measured here: nuclear pErk red intensity z-score, stronger effect = higher value.

Each structure is given as a SMILES string. The source made the active and inactive calls.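 The calls were made as follows, unless noted: active = a full or partial loss of lipid-probe fluorescence in the fish gall bladder, intestine or both, judged by eye; inactive = no fluorescence loss, or compound toxic to the fish.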

In general, inhibition refers to the drop in the measured response relative to a control, in per cent.

Voltage-gated potassium channel subunit beta-2 (Rattus norvegicus), sequence (P62483 whole entry, looked up): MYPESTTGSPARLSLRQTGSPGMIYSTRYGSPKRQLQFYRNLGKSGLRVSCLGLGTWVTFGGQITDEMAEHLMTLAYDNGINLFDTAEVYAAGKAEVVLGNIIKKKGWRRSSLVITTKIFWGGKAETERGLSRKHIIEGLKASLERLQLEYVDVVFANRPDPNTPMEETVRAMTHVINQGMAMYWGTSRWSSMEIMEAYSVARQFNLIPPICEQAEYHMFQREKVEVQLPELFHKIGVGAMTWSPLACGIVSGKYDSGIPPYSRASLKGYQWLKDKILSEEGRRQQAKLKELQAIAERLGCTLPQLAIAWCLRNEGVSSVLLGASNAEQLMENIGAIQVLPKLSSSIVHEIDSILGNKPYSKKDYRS
Muscarinic acetylcholine receptor M4 (Homo sapiens), sequence (P08173 whole entry, looked up): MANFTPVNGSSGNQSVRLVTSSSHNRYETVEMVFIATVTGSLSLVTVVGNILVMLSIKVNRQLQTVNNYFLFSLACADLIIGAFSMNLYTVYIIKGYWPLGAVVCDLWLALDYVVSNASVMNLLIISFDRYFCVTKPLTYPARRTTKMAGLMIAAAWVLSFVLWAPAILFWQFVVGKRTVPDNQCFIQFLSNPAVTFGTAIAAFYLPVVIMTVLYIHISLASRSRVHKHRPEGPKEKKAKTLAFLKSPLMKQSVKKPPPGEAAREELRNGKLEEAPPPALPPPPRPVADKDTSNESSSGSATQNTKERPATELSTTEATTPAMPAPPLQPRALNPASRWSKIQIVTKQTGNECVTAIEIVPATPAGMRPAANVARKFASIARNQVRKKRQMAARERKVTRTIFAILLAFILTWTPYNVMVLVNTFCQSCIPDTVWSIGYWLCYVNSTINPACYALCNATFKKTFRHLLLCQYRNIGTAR
Dual specificity protein phosphatase 6 (Homo sapiens), sequence (Q16828 whole entry, looked up): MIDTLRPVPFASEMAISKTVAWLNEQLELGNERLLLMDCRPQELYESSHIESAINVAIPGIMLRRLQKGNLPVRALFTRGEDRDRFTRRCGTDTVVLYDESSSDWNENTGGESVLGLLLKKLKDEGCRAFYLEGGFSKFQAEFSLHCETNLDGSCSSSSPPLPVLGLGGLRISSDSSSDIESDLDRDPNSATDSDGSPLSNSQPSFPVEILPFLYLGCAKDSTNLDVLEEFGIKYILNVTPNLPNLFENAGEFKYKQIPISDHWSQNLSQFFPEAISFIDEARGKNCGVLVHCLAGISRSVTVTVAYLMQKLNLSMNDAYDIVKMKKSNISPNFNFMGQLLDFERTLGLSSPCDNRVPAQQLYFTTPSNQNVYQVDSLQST

For `COc1ccc(C2C(C(C)=O)=C(O)C(=O)N2c2nccs2)cc1OC` (centres undefined), the cell count in test [1] is 651. For the same compound, the inhibition was -8.9% (inactive) in test [1], -2.2% (inactive) in test [2], -7.67% (inactive) in test [4] and -3.88% (inactive) in test [9]. This compound came in with a nuclei count in [2] of 87.4%. The z-score in test [3] (setting [10]) is -0.646; in [3] (setting [11]), -0.662; in test [3] (setting [12]) it was -0.478. Also, the fluorescence slope in test [5] is -0.5 (inactive); in [7], 0.00821 (inactive). For the same compound, the NADPH fluorescence slope in test [6] was -0.000231 (inactive). The outcome in test [8] was inactive.

On to `O=C(OCCN1CCOCC1)c1ccc2c(c1)OCCO2`, for which the cell count in [1] came to 644. The inhibition was -12.8% (inactive) in test [1], 1.7% (inactive) in test [2], -9.53% (inactive) in [4] and -3.31% (inactive) in [9]. In addition, in test [2], the nuclei count amounted to 180%. In addition, the z-score is 0.036 in test [3] (setting [10]), 0.0112 in test [3] (setting [11]) and 0.434 in test [3] (setting [12]). Further, the fluorescence slope in test [5] was -0.473 (inactive); in test [7] it was 0.00543 (inactive). In addition, in test [6], the NADPH fluorescence slope is -6.5e-05 (inactive). For the same compound, the compound was classed as inactive in [8].

Take `CCCCCCOc1ccc(C(=O)n2cnc(N)n2)cc1`: the cell count in [1] came to 664. The inhibition is -4.5% (inactive) in test [1], -26.7% (inactive) in [2], -5.95% (inactive) in [4] and 0.29% (inactive) in [9]. This compound also yielded a nuclei count in test [2] of 174%. Also, the results for the z-score in [3] (setting [10]), in [3] (setting [11]) and in [3] (setting [12]) were 0.344, 0.534 and -0.706, respectively. The values for the fluorescence slope in test [5] and in [7] were -0.508 (inactive) and 0.00638 (inactive), respectively. In test [6], the NADPH fluorescence slope was -7.5e-05 (inactive). Besides, the compound was called inactive in test [8].

As to `CCc1c(C)c2cc(Cl)c(O)c(CN3CCCCC3)c2oc1=O`, the cell count in [1] came out at 634. Moreover, the inhibition was -3.5% (inactive) in [1], 6.3% (inactive) in [2], -10.6% (inactive) in test [4] and -1.88% (inactive) in test [9]. The compound also came in with a nuclei count in [2] of 174%. Moreover, the z-score in test [3] (setting [10]) was 0.309; in [3] (setting [11]), 0.0643; in test [3] (setting [12]) it was -0.532. Further, the fluorescence slope in [5] was -0.0112 (inactive); in [7], 0.00604 (inactive). Also, the NADPH fluorescence slope in test [6] was -2.8e-08 (inactive). In test [8], the compound was classed as inactive.

Take `COc1ccc(-c2nn(C)c(=O)c3ccccc23)cc1NS(C)(=O)=O`: in [1], the cell count turned out to be 373. Further, the inhibition was -6.1% (inactive) in [1], -7.8% (inactive) in [2], 11.9% (inactive) in test [4] and -10.8% (inactive) in test [9]. In test [2], the nuclei count was found to be 104%. Besides, the z-score in test [3] (setting [10]) was -0.517; in [3] (setting [11]), 0.9; in [3] (setting [12]) it was -0.714. In addition, the fluorescence slope is -0.509 (inactive) in [5] and 0.00473 (inactive) in test [7]. Besides, in test [6], the NADPH fluorescence slope was 1.7e-05 (inactive). In addition, the compound was classed as inactive in test [8].

In the case of `O=C1CC(c2ccccc2)n2nc(NS(=O)(=O)c3ccccc3)nc2N1` (centres undefined), the cell count in test [1] stood at 363. In addition, the inhibition in [1] is -12.1% (inactive); in test [2] it was -108% (inactive); in test [4] it was 14.4% (inactive); in test [9], -8.7% (inactive). In [2], the nuclei count worked out at 114%. In addition, the z-score in [3] (setting [10]) was 1.38; in test [3] (setting [11]), -0.224; in test [3] (setting [12]), -0.593. Also, the figures for the fluorescence slope in [5] and in test [7] were -0.486 (inactive) and 0.00519 (inactive), respectively. Moreover, the NADPH fluorescence slope in [6] was -2.9e-05 (inactive). The result in test [8] was inactive.

On to `COc1ccc(/C(O)=C2/C(=O)C(=O)N(Cc3ccco3)C2c2cccs2)cc1` (centres undefined), for which the cell count in test [1] came to 651. Besides, the inhibition in test [1] is 89.9% (active); in [2], -68.9% (inactive); in test [4], 3.42% (inactive); in test [9], 1.62% (inactive). In [2], this compound gave a nuclei count of 157%. In addition, the z-score in test [3] (setting [10]) is 1.37; in test [3] (setting [11]), -0.407; in test [3] (setting [12]) it was -1.07. For the same compound, the fluorescence slope in [5] is -0.435 (inactive); in test [7], 0.00532 (inactive). In addition, the NADPH fluorescence slope in test [6] was -4.8e-05 (inactive). In addition, in test [8], the outcome was inactive.

Regarding `O=C1CC(c2ccco2)CC(O)=C1C=NCCN1CCN(C2CC(=O)N(c3ccccc3)C2=O)CC1` (centres undefined), in test [1], the cell count stood at 378. In addition, the inhibition in [1] was -0.3% (inactive); in [2], -133% (inactive); in test [4], -4.78% (inactive); in [9], -7.38% (inactive). In test [2], this compound showed a nuclei count of 162%. Further, the z-score is -1.98 in [3] (setting [10]), 0.592 in [3] (setting [11]) and 0.0438 in [3] (setting [12]). Further, the fluorescence slope in test [5] was -0.462 (inactive); in [7], 0.00456 (inactive). For the same compound, in test [6], the NADPH fluorescence slope is -6e-05 (inactive). Moreover, the outcome in test [8] was inactive.

On to `CCCCOc1ccc(C(=O)N2CCCC2C(=O)O)cc1` (centres undefined), for which, in test [1], the cell count was 675. Moreover, the inhibition in test [1] was 2.7% (inactive); in test [2], 22.4% (inactive); in [4], -13.3% (inactive); in test [9], 7.22% (inactive). The compound also displayed a nuclei count in test [2] of 146%. For the same compound, the z-score in [3] (setting [10]) worked out at 0.371; in test [3] (setting [11]), 0.251; in test [3] (setting [12]) it was 0.422. For the same compound, the fluorescence slope in test [5] was -0.458 (inactive); in test [7] it was 0.00494 (inactive). Further, the NADPH fluorescence slope in [6] is -4.7e-05 (inactive). The compound was classed as inactive in test [8].

With `CCc1[nH]c(=O)c(C#N)c2c1CSC(C)(C)C2`, the cell count in test [1] was found to be 678. Further, the inhibition in test [1] is -9.4% (inactive); in [2] it was -211% (inactive); in test [4], -6.06% (inactive); in [9], 11.4% (inactive). Also, the nuclei count in test [2] stood at 166%. The values for the z-score in test [3] (setting [10]), in [3] (setting [11]) and in test [3] (setting [12]) were 0.402, 0.0532 and -0.896, respectively. The fluorescence slope was -0.471 (inactive) in test [5] and 0.00604 (inactive) in test [7]. The NADPH fluorescence slope in test [6] is -6.8e-05 (inactive). Further, the compound was classed as inactive in test [8].

As to `Cn1c(=O)c2c(nc(NCc3ccc4c(c3)OCO4)n2Cc2ccccc2)n(C)c1=O`, the cell count in test [1] amounted to 656. For the same compound, the inhibition in test [1] was -20.1% (inactive); in [2], -108% (inactive); in test [4], -7.93% (inactive); in test [9], -2.21% (inactive). This compound also had a nuclei count in test [2] of 96.2%. Besides, the z-score was -0.797 in test [3] (setting [10]), -1.34 in [3] (setting [11]) and -1.17 in [3] (setting [12]). Also, the results for the fluorescence slope in test [5] and in test [7] were -0.5 (inactive) and 0.00776 (inactive), respectively. For the same compound, in test [6], the NADPH fluorescence slope is -0.000109 (inactive). Moreover, in test [8], the compound was called inactive.

In the case of `O=C(c1coc(=O)c(Br)c1)N1CCOCC1`, in [1], the cell count was found to be 718. In addition, the inhibition is 2.4% (inactive) in test [1], -137% (inactive) in [2], -4.7% (inactive) in test [4] and 14.2% (inactive) in test [9]. The compound also came in with a nuclei count in [2] of 181%. For the same compound, the z-score was -0.0624 in [3] (setting [10]), 0.26 in test [3] (setting [11]) and 0.186 in test [3] (setting [12]). In addition, the figures for the fluorescence slope in [5] and in [7] were -0.429 (inactive) and 0.00447 (inactive), respectively. Moreover, the NADPH fluorescence slope in test [6] is 3.1e-07 (inactive). Besides, the compound was called inactive in [8].

Consider `O=C(O)c1cc2cccc(S(=O)(=O)N3CCOCC3)c2cc1O`, for which, in test [1], the cell count turned out to be 655. Besides, the inhibition in test [1] was -1.8% (inactive); in test [2] it was -122% (inactive); in test [4] it was -9.66% (inactive); in test [9] it was -7.07% (inactive). Moreover, the nuclei count in test [2] amounted to 164%. For the same compound, the z-score in test [3] (setting [10]) was -0.358; in test [3] (setting [11]), 0.0278; in [3] (setting [12]), -2.77. Moreover, the fluorescence slope in test [5] was -0.0405 (active); in [7], 0.00567 (inactive). Moreover, the NADPH fluorescence slope in [6] was -1e-05 (inactive). In addition, the result in test [8] was inactive.

For the origin of these results see PubChem BioAssay.
